By IC50 is commonly meant the concentration that gives 50% inhibition. One may read the EC50 as the concentration needed to bring the measured effect to its halfway point. Lower therefore signals an effect from little substance.

Activity calls are given as the source filed them. The rule behind the calls is not given here.

Series [1] relates to A-375. The series can be described thus: Antiproliferative activity in human A-375 cells assessed as reduction of cell number. It counts as functional, cell-based. A digest of the protocol: (§1)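 A375 human melanoma cells exposed to compound for 3 days in 3-fold serial dilution in 0.5% DMSO. Cells were stained with Hoechst 33342, LysoTracker Red DND-99 and CellMask, then imaged and segmented by a customized algorithm. Cell number per well was counted, and IC50 is the concentration reducing cell number by 50%, taken from dose–response curves. Run in duplicate.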

Series [2] relates to A-375. Put plainly: Induction of senescence in human A-375 cells treated for 3 days by Hoechst staining based imaging analysis. The series is classed as functional, cell-based. The settings on record: A-375, 72 h. A digest of the protocol: (§2)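 A375 melanoma cells were treated for 3 days with a 3-fold dilution series in 0.5% DMSO and stained with Hoechst 33342, LysoTracker Red DND-99 and CellMask. Image analysis scored cell and nucleus size, granule size and spacing, and cytoplasmic texture to give the percentage of senescent cells per well. EC50 is the concentration inducing senescence in half the population, taken from dose–response curves. Run in duplicate; Z′ about 0.8.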

Series [3] has as its system A-375. Put plainly: Induction of cell senescence in human A-375 cells assessed by increased SA-beta-Gal activity at 37 nM measured after 3 days by Hoechst staining based imaging analysis. The following applies: time 3.0 day. The series is classed as functional. A digest of the protocol: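 A375 cells were treated with or without 37 nM agent in 0.5% DMSO for 3 days. Senescence was read in two ways: by Hoechst 33342/LysoTracker Red/CellMask phenomic imaging, and by SA-β-gal staining.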

Series [4] can be described thus: Metabolic stability at phase 1 in human liver microsomes. It counts as ADME, Microsome.
Series [5] deals with A-375. Put plainly: Induction of senescence-like phenotype in human A-375 cells assessed as enlarged cell size after 3 days by staining based imaging assay. It counts as functional. The settings on record: time 3.0 day. A digest of the protocol: as §2
Series [6] concerns A-375. Put plainly: Induction of senescence-like phenotype in human A-375 cells assessed as nucleus size with increasing cytoplasmic granularity after 3 days by staining based imaging assay. The series is classed as functional, cell-based. The following applies: time 3.0 day. The procedure, abridged: as §2
Series [7] deals with A-375. The series can be described thus: Anti melanoma activity in human A-375 cells assessed as inhibition of cell growth after 3 days. It counts as functional, cell-based. The following applies: time 3.0 day. A digest of the protocol:
as §1

Series [8] is described as follows: Metabolic stability at phase 1 in mouse liver microsomes. It counts as ADME, Microsome.
In series [9] the test system is A-375. Put plainly: Induction of senescence-like phenotype in human A-375 cells assessed as phenotypic changes after 3 days. It counts as functional, cell-based. The following applies: time 3.0 day. The procedure, abridged:
as §2

The subject of series [10] is A-375. Put plainly: Anti melanoma activity in human A-375 cells assessed by decreased cell number measured after 3 days. It counts as functional, cell-based. The following applies: time 3.0 day. A digest of the protocol: as §1

For `O=C(Nc1ccc(-c2c[nH]cn2)cc1)C1CCCN(Cc2ccc(F)c(F)c2)C1` (centres undefined), the IC50 in the series with A-375 [1] was greater than 20000 nM. The compound also gave an EC50 with A-375 [2] of 16000 nM.
For `O=C(Nc1ccc(-c2cscn2)cc1)C1CCCN(Cc2ccccc2)C1` (centres undefined), in that order: greater than 20000 nM and greater than 20000 nM.
The like results for `O=C(Nc1ccc(-c2ccccc2)cc1)C1CCCN(Cc2ccc(F)c(F)c2)C1` (centres undefined) were, in that order, 2580 nM and 5000 nM.
The like results for `O=C(Nc1ccc(-c2cscn2)cc1)[C@@H]1CCCN(Cc2ccc(F)c(F)c2)C1` were, in that order, 6000 nM and 4000 nM.
As to `O=C(Nc1ccc(-c2ccsc2)cc1)C1CCCN(Cc2ccc(F)c(F)c2)C1` (centres undefined), the IC50 with A-375 [1] was 950 nM. The compound also came in with an EC50 in the series on A-375 [2] of 1930 nM.
As to `O=C(Nc1ccc(-c2nccs2)cc1)C1CCCN(Cc2ccc(F)c(F)c2)C1` (centres undefined), in the series with A-375 [1], the IC50 turned out to be 240 nM. The same compound came in with an EC50 in the series with A-375 [2] of 800 nM.
The like results for `O=C(Nc1ccc(-c2ccco2)cc1)C1CCCN(Cc2ccc(F)c(F)c2)C1` (centres undefined) were, in that order, 1040 nM and 2200 nM.
The like results for `O=C(Nc1ccc(-c2cscn2)cc1)C1CCCN(Cc2ccc3c(c2)OCO3)C1` (centres undefined) were, in that order, 630 nM and 600 nM.
For `O=C(Nc1ccc(-c2cscn2)cc1)C1CCCN(Cc2cc(F)c(F)c(F)c2)C1` (centres undefined), in that order: 400 nM and 1260 nM.
Take `O=C(Nc1ccc(-c2ccn[nH]2)cc1)C1CCCN(Cc2ccc(F)c(F)c2)C1` (centres undefined): in the series on A-375 [1], the IC50 is 520 nM. This compound displayed an EC50 in the series on A-375 [2] of 580 nM.
For `O=C(Nc1ccc(-c2cscn2)cc1)C1CCN(Cc2ccc(F)c(F)c2)CC1`, in that order: greater than 20000 nM and 19000 nM.
`O=C(Nc1ccc(-c2ccoc2)cc1)C1CCCN(Cc2ccc(F)c(F)c2)C1` (centres undefined): the IC50 with A-375 [1] was 1290 nM. In the series with A-375 [2], the EC50 came to 3000 nM.
For `O=C(Nc1ccc2scnc2c1)C1CCCN(Cc2ccc(F)c(F)c2)C1` (centres undefined), in that order: greater than 20000 nM and greater than 20000 nM.
In the case of `COc1cc(-c2cscn2)ccc1NC(=O)C1CCCN(Cc2ccc(F)c(F)c2)C1` (centres undefined), the IC50 in the series on A-375 [1] amounted to 580 nM. In the series with A-375 [2], this compound came in with an EC50 of 4000 nM.
The like results for `O=C(Nc1ccc(-c2ccccn2)cc1)C1CCCN(Cc2ccc(F)c(F)c2)C1` (centres undefined) were, in that order, 9000 nM and 11000 nM.
For `O=C(Nc1ccc(-c2ccc[nH]2)cc1)[C@H]1CCCN(Cc2ccc(F)c(F)c2)C1`, in that order: 190 nM and 140 nM.
Turning to `O=C(Nc1ccc(-c2cscn2)cc1)C1CCCN(Cc2ccc(F)cc2)C1` (centres undefined), the IC50 in the series with A-375 [1] turned out to be 2250 nM. In addition, the midpoint of the response in the series on A-375 [2], the EC50, lay at 5000 nM.
The like results for `O=C(Nc1ccc(-c2cscn2)cc1)C1CCCN(Cc2cccc(C(F)(F)F)c2)C1` (centres undefined) were, in that order, greater than 20000 nM and greater than 20000 nM.
In the case of `O=C(NC1CCCN(Cc2ccc(F)c(F)c2)C1)c1ccc(-c2cscn2)cc1` (centres undefined), the IC50 with A-375 [1] was greater than 20000 nM. In addition, in the series on A-375 [2], the EC50 was greater than 20000 nM.
Turning to `O=C(Nc1ccc(-c2ccc[nH]2)nc1)[C@H]1CCCN(Cc2ccc(F)c(F)c2)C1`, the IC50 in the series on A-375 [1] came out at 3010 nM. Besides, in the series with A-375 [2], the EC50 is 4000 nM.
For the compound `O=C(Nc1ccc(-c2cscn2)cc1)C1CCN(Cc2ccc(F)c(F)c2)C1` (centres undefined), in the series with A-375 [1], the IC50 came out at 10000 nM. The compound further had an EC50 in the series on A-375 [2] of 8000 nM.
The like results for `O=C(Nc1ccc(-c2cscn2)cc1)C1CCCN(Cc2cc(F)cc(F)c2)C1` (centres undefined) were, in that order, 1360 nM and 1500 nM.
For `O=C(Nc1ccc(-c2cscn2)cc1)C1CCCN(S(=O)(=O)c2ccc(F)c(F)c2)C1` (centres undefined), in that order: greater than 20000 nM and greater than 20000 nM.
In the case of `O=C(Nc1ccc(-c2cccs2)cc1)C1CCCN(Cc2ccc(F)c(F)c2)C1` (centres undefined), the IC50 in the series with A-375 [1] turned out to be 390 nM. The compound also registered an EC50 in the series with A-375 [2] of 530 nM.
For `O=C(Nc1ccc(-c2ncc[nH]2)cc1)C1CCCN(Cc2ccc(F)c(F)c2)C1` (centres undefined), in that order: 19000 nM and 8000 nM.
For `O=C(Nc1ccc(-c2ccc[nH]2)cc1)[C@H]1CCCN(Cc2ccc3c(c2)OCO3)C1`, in that order: 220 nM and 160 nM.
The like results for `O=C(Nc1ccc(-c2ccc[nH]2)cc1)[C@@H]1CCCN(Cc2ccc(F)c(F)c2)C1` were, in that order, 18000 nM and 19900 nM.
Turning to `COc1cccc2c1C(=O)c1c(O)c3c(c(O)c1C2=O)C[C@@](O)(C(=O)CO)C[C@@H]3O[C@H]1C[C@H](N)[C@H](O)[C@H](C)O1` [DOXORUBICIN], the outcome with A-375 [3] was Active. In the series with A-375 [1], the IC50 amounted to 8 nM.
Regarding `O=C(Nc1ccc(-c2cccnc2)cc1)C1CCCN(Cc2ccc(F)c(F)c2)C1` (centres undefined), the IC50 with A-375 [1] worked out at 610 nM. In the series with A-375 [2], this compound came in with a 50% effective concentration (EC50) of 1060 nM.
The like results for `O=C(Nc1ccc(-c2ccncc2)cc1)C1CCCN(Cc2ccc(F)c(F)c2)C1` (centres undefined) were, in that order, 600 nM and 1180 nM.
On to `O=C(Nc1ccc(-c2ccc[nH]2)cn1)[C@H]1CCCN(Cc2ccc(F)c(F)c2)C1`, for which the IC50 with A-375 [1] came out at 30 nM. In the series on A-375 [2], this compound registered an EC50 of 40 nM. Besides, the Stabilty result in [4] and in series [8] was “Stable” throughout. Further, the result in the series on A-375 [5], in the series with A-375 [6], with A-375 [7] and with A-375 [9] was Active.
As for `O=C(Nc1ccc(-c2cscn2)cc1)C1CCCN(Cc2ccccc2F)C1` (centres undefined), in the series on A-375 [1], the IC50 was determined as 4000 nM. The EC50 in the series on A-375 [2] was 7000 nM.
The like results for `COc1cccc(CN2CCCC(C(=O)Nc3ccc(-c4cscn4)cc3)C2)c1` (centres undefined) were, in that order, greater than 20000 nM and greater than 20000 nM.
As for `O=C(Nc1ccc(-c2cscn2)cc1)C1CN(Cc2ccc(F)c(F)c2)C1`, in the series with A-375 [1], the IC50 is greater than 20000 nM. The compound also registered an EC50 in the series with A-375 [2] greater than 20000 nM.
On to `O=C(Nc1ccc(-c2cscn2)cc1)C1CCCN(Cc2cccc(OC(F)(F)F)c2)C1` (centres undefined), for which the IC50 with A-375 [1] was greater than 20000 nM. In addition, the EC50 in the series with A-375 [2] is greater than 20000 nM.
Consider `O=C(Nc1ccc(-c2cc[nH]c2)cc1)C1CCCN(Cc2ccc(F)c(F)c2)C1` (centres undefined), for which the IC50 with A-375 [1] came out at 1420 nM. In the series on A-375 [2], this compound registered an EC50 of 2610 nM.
The like results for `O=C(Nc1ccc(-c2cscn2)cc1)C1CCCN(C(=O)c2ccc(F)c(F)c2)C1` (centres undefined) were, in that order, greater than 20000 nM and greater than 20000 nM.
The like results for `O=C(Nc1ccc(-c2ccc[nH]2)cc1F)[C@H]1CCCN(Cc2ccc(F)c(F)c2)C1` were, in that order, 130 nM and 100 nM.
Turning to `O=C(Nc1ccc(-c2cscn2)cc1)[C@H]1CCCN(Cc2ccc(F)c(F)c2)C1`, the IC50 with A-375 [1] is 190 nM. The EC50 in the series with A-375 [2] was found to be 270 nM.
The like results for `O=C(Nc1ccc(-c2cscn2)cc1)C1CCCN(Cc2ccc(Cl)c(Cl)c2)C1` (centres undefined) were, in that order, 1730 nM and 3000 nM.
For `Cc1cc(NC(=O)[C@H]2CCCN(Cc3ccc(F)c(F)c3)C2)ccc1-c1ccc[nH]1`, in that order: 730 nM and 3000 nM.
On to `O=C(Nc1ccc(-c2cscn2)cc1)C1CCCN(Cc2cccc(F)c2F)C1` (centres undefined), for which, in the series on A-375 [1], the IC50 was 1480 nM. Besides, a half-maximal effect with A-375 [2] (EC50) was put at 10000 nM.
With `O=C(Nc1ccc(-c2cscn2)cc1)C1CCCN(Cc2cccc(F)c2)C1` (centres undefined), in the series on A-375 [1], the IC50 amounted to 2450 nM. For the same compound, the response in the series with A-375 [2] was half-maximal at 5000 nM (EC50).
As for `O=C(Nc1ccc(-c2cscn2)cc1)C1CCCN(Cc2ccc3cn[nH]c3c2)C1` (centres undefined), in the series with A-375 [1], the IC50 is greater than 20000 nM. Further, the EC50 in the series on A-375 [2] was greater than 20000 nM.
On to `O=C(Nc1ccc(-c2cscn2)cc1)C1CCCN(Cc2cccnc2)C1` (centres undefined), for which the concentration for half-maximal inhibition (IC50) in the series with A-375 [1] is greater than 20000 nM. The compound further returned a concentration giving a half-maximal response (EC50) with A-375 [2] greater than 20000 nM.
In the case of `O=C(Nc1ccc(-c2cscn2)cc1)C1CCCN(Cc2ccc(F)c(F)c2)C1` (centres undefined), in the series with A-375 [1], the IC50 came to 880 nM. For the same compound, the EC50 in the series with A-375 [2] came to 1240 nM. In addition, the Stabilty entry in series [4] and in series [8] was “Stable” each time. For the same compound, the outcome in the series on A-375 [10] and with A-375 [9] was Active.
Consider `O=C(Nc1ccc(-c2ccc[nH]2)cc1)C1CCCN(Cc2ccc(F)c(F)c2)C1` (centres undefined), for which, in the series on A-375 [1], the IC50 amounted to 360 nM. In the series on A-375 [2], this compound came in with an EC50 of 720 nM.
